# Measurements as given in paper PMC4256430 (Journal of immunology (Baltimore, Md. : 1950), 2010).
# Entries after “also recorded” stand apart in the source; their conditions may differ. Like-named read-outs stand apart in the source and are kept apart here. No end group written: not given here.
# B1: SAA: serum amyloid A, purchased from PeproTech (protein, UniProt P0DJI8 19-122, looked up)
# Serum amyloid A-1 protein: RSFFSFLGEAFDGARDMWRAYSDMREANYIGSDKYFHARGNYDAAKRGPGGAWAAEVITDARENIQRFFGHGAEDSLADQAANEWGRSGKDPNHFRPAGLPEKY
# B2: hrAnxA1: GST-tagged human recombinant annexin A1, produced in Escherichia coli (protein, UniProt P04083 2-346, looked up)
# Annexin A1: AMVSEFLKQAWFIENEEQEYVQTVKSSKGGPGSAVSPYPTFNPSSDVAALHKAIMVKGVDEATIIDILTKRNNAQRQQIKAAYLQETGKPLDETLKKALTGHLEEVVLALLKTPAQFDADELRAAMKGLGTDEDTLIEILASRTNKEIRDINRVYREELKRDLAKDITSDTSGDFRNALLSLAKGDRSEDFGVNEDLADSDARALYEAGERRKGTDVNVFNTILTTRSYPQLRRVFQKYTKYSKHDMNKVLDLELKGDIEKCLTAIVKCATSKPAFFAEKLHQAMKGVGTRHKALIRIMVSRSEIDMNDIKAFYQKMYGISLCQAILDETKGDYEKILVALCGGN
# modifications: GST tag
# Assays:
# FPR2/ALX = conditions: ref [32]; cited from earlier work
# [1] = test system: IL-1β–induced Gr1^+ cell recruitment, WT and Fpr2^−/− mice; assay: IL-1β–induced air pouch, Gr1^+ cell; assay type: in vivo, mouse; conditions: 4 h; for inhibition of IL-1β-promoted Gr1^+ cell recruitment, WT: Ac2–26 dose-dependent, LXA4 and Cpd43 at anti-inflammatory doses, n = 6, p < 0.01
# [2] = test system: ERK phosphorylation in peritoneal Mϕs (WT and Fpr2^−/−); assay: ERK phosphorylation in Mϕs; assay type: cell-based, mouse; conditions: concentration range, 10 min at 37°C, n = 3; for ERK phosphorylation, Fpr2^−/− Mϕs: Fpr2^−/− Mϕs compared with WT
# Procedure, shortened: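 Peritoneal macrophages from WT littermates and Fpr2−/− mice were equilibrated 30 min in Glutamax DMEM with penicillin/streptomycin, then exposed to ligand concentration ranges for 10 min at 37°C. Lysates underwent SDS-PAGE and PVDF transfer. Blots were probed overnight for phospho-p44/42 and total p44/42 (each 1:1000), with HRP anti-rabbit and ECL detection. Read-out was the phospho-/total ERK ratio, from three distinct cultures (Mann-Whitney U).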
# Fpr2 [3] = conditions: cited from earlier work
# all FPRs = conditions: in vitro experimental settings; ref [33]; cited from earlier work
# Fpr2 [4] = assay type: binding, mouse; conditions: WT Mϕs; [125I]-labeled W-peptide
# Procedure, shortened: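 Primary peritoneal macrophages (10 × 10^6 cells/ml in PBS with Ca2+/Mg2+) were incubated with [125I]W-peptide tracer for 1 h on ice. Excess unlabeled W-peptide defined nonspecific binding; specific binding was calculated as total minus nonspecific. Cells were collected on GF/C filters by vacuum filtration and washed three times with ice-cold 10 mM Tris-HCl. Bound counts were read on a γ-counter. The experiment was repeated three times.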
# Mϕs (WT and Fpr2^−/−) = assay: Mϕ chemotaxis; assay type: cell-based, mouse; conditions: 120 min, 37°C, 5-μm pores; for Mϕ chemotaxis, Fpr2^−/− compared with WT: Fpr2^−/− Mϕs, for fMLP at concentrations >1 μM
# Procedure, shortened: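 Macrophages were either bone-marrow-derived (5 d in 20% FCS/30% L929-conditioned DMEM) or peritoneal cells elicited by Biogel (harvested 4 d after i.p. 2% P-100). Cells were suspended at 4 × 10^6/ml in RPMI 1640 with 0.1% BSA. 10^5 cells were placed above 5-μm polycarbonate filters, with stimuli below, for 120 min at 37°C/5% CO2. Migrated cells were quantified by 4 h alamarBlue fluorescence (ex 530–560, em 590 nm) against a macrophage standard curve. Three experiments, each in quadruplicate.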
# [5] = test system: zymosan-elicited Gr1^+ cell influx, WT and Fpr2^−/− mice; assay: Zymosan-induced peritonitis, Gr1^+ cell recruitment; assay type: in vivo, mouse; conditions: 1 mg i.v. −10 min, zymosan 1 mg i.p., 4 h, n = 6, NS, mean ± SEM
# Procedure, shortened: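 Peritonitis was induced in WT and Fpr2−/− mice with zymosan A, 1 mg i.p. in 0.5 ml PBS. Test protein (1 mg) was given i.v. 10 min before zymosan. Cavities were lavaged at 4 h with PBS containing 25 U/ml heparin and 0.3 mM EDTA. Gr1+ cell influx was quantified by Turk's differential counts and flow cytometry, with percentage of events multiplied by total count per cavity.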
# fpr1^−/− mice = conditions: ref [42]; cited from earlier work
molecule,measurement,setting,value
CC(C)c1c(NC(=O)Nc2ccc(Cl)cc2)c(=O)n(-c2ccccc2)n1C [Cpd43],FPR2/ALX agonism,FPR2/ALX,selective nonpeptidic FPR2/ALX agonist
same,"effect on IL-1β-promoted cell recruitment, Fpr2^−/−","[1]; Fpr2^−/− mice, i.v., air pouch",ineffective
same,"inhibition of IL-1β-promoted Gr1^+ cell recruitment, WT","[1]; WT mice, i.v., air pouch",50–75%
same,"ERK phosphorylation, WT Mϕs",[2],concentration-dependent rapid phosphorylation of ERK
"CCCCC[C@H](O)/C=C/C=C\C=C\C=C\[C@@H](O)[C@@H](O)CCCC(=O)O [LXA4, lipoxin A4]","effect on IL-1β-promoted cell recruitment, Fpr2^−/−","[1]; Fpr2^−/− mice, i.v., air pouch",ineffective
same,"inhibition of IL-1β-promoted Gr1^+ cell recruitment, WT","[1]; WT mice, i.v., air pouch",50–75%
same,activation of Fpr2,Fpr2 [3]; ref [23],known to be activated
"C[C@@H]1C[C@H]2[C@@H]3CCC4=CC(=O)C=C[C@]4(C)[C@@]3(F)[C@@H](O)C[C@]2(C)[C@@]1(O)C(=O)COP(=O)([O-])[O-].[Na+].[Na+] [dexamethasone, dexamethasone 21-phosphate disodium salt]","efficacy in air pouch, Fpr2^−/− mice","[1]; Fpr2^−/− mice, dexamethasone 0.5 mg/kg i.v. −1 h, IL-1β 20 ng",reduced efficacy
same,"Gr1^+ cell infiltrate into air pouch, WT","[1]; WT mice, dexamethasone 0.5 mg/kg i.v. −1 h, IL-1β 20 ng",significantly reduced
Ac-AMVSEFLKQAWIENEEQEYVVQTVK [Ac2–26],activation of FPRs,all FPRs,known to activate all FPRs
WKYMVm [W-peptide],binding sites revealed by Scatchard plot,Fpr2 [4],both high- and low-affinity binding sites
same,"ERK phosphorylation, Fpr2^−/− Mϕs",[2],absent
same,"ERK phosphorylation, WT Mϕs",[2],concentration-dependent rapid phosphorylation of ERK
same,ligand activity / affinity at Fpr2,"Fpr2 [3]; high-affinity ligand, ref [30]",high-affinity ligand for Fpr2
formyl-Met-Leu-Phe [fMLP],concentration for optimal Mϕ chemotaxis,Mϕs (WT and Fpr2^−/−); mean of three experiments in quadruplicate,1 µM
same,"Mϕ chemotaxis, Fpr2^−/− compared with WT",Mϕs (WT and Fpr2^−/−),attenuated significantly
B1,"effect on IL-1β-promoted cell recruitment, Fpr2^−/−","[1]; Fpr2^−/− mice, i.v., air pouch",did not share this response
same,increase in number of cells recruited by IL-1β over control,"[1]; WT mice, i.v., air pouch, control values of 3.0 ± 0.4 × 10^6 per cavity",1.5 fold
same,"Mϕ chemotaxis, Fpr2^−/− compared with WT",Mϕs (WT and Fpr2^−/−),absent
same,"Mϕ chemotaxis, WT",Mϕs (WT and Fpr2^−/−); WT Mϕs,promoted consistently
same,"ERK phosphorylation, Fpr2^−/− Mϕs",[2],unchanged; also recorded: retained; also recorded: not diminished
same,activation of Fpr2,Fpr2 [3]; ref [22],known to be activated
B2,"reduction of Gr1^+ cell content in peritoneal fluids, Fpr2^−/−",[5],−5 ± 12%
same,anti-migratory action in fpr1^−/− mice,fpr1^−/− mice,a high proportion of the anti-migratory action of hrAnxA1 is retained
same,"inhibition of PMN accumulation in air pouch, Fpr2^−/− mice","[1]; Fpr2^−/− mice, i.v. −10 min, IL-1β 20 ng, NS",25–30%
same,"inhibition of PMN accumulation in air pouch, dose dependence","[1]; WT mice, i.v. −10 min, IL-1β 20 ng",dose-response inhibition
